Measured values from publication PMC7266109 (Drug Design, Development and Therapy, 2020).
Read-outs that look alike come from different tables or passages of the source.

Assay type: in vitro ADME, rat
Outline: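 Spiked rat plasma held under storage and analysis conditions, then quantified by UPLC-MS/MS. Work-up: IS (working solution 100 ng/mL) added, protein precipitation with acetonitrile (3 volumes), vortex 1 min, centrifugation 13,000 g for 10 min at 4°C, supernatant injected. Separation: BEH C18 column at 40°C, acetonitrile/0.1% formic acid gradient at 0.40 mL/min, 3.0 min run.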

Measured: Stability in rat plasma samples

CCc1nc(C(N)=O)c(Nc2ccc(N3CCC(N4CCN(C)CC4)CC3)c(OC)c2)nc1NC1CCOCC1 [Gilteritinib]
stable: at room temperature for at least 24 h | at −20°C for at least 31 days | in the auto-sampler (10°C) for at least four hours | three complete freeze (−20°C)/thaw (RT) cycles
